Test results reported in paper PMC5061793 (British Journal of Clinical Pharmacology, 2016).
“Also recorded” adds a separate entry of the source.

Columns and labels:
healthy male subjects = experiment: Safety and tolerability; assay type: in vivo, human
In short: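 Randomized, double-blind, placebo-controlled single-dose escalation, 3:1 active:placebo (six and two per group). Males 21–50 y, BMI 18.5–29.9 kg m−2, CYP2C19 EMs or PMs, dosed four per day ≥1 h apart, ≥5 days between levels. Monitored AEs, laboratory tests, physical exam, vital signs, cardiac monitoring, 12-lead ECG and 16-item Bond–Lader 100 mm mood VAS. Investigators rated tolerability on a four-point scale. Descriptive statistics.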

rat hippocampal slices = settings: cited from earlier work
[1] = Urinary excretion after single oral doses of BI 409306; assay type: in vivo, human; settings: for fe0–4: urine 0 h to 4 h, geometric mean (gCV%)
In short: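 Drug amounts were measured by HPLC-MS/MS, giving amounts and fractions excreted per interval. Dose proportionality of Ae0–4 was tested by linear regression in EMs and by a mixed-effects linear model in PMs, with a 95% CI on the slope.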

[2] = preclinical studies; cited from earlier work
[3] = Plasma pharmacokinetics after single rising oral doses of BI 409306; assay type: in vivo, human; settings: for AUC0–∞ ratio of tablet to solution: EM; for Cl F^−1: geometric mean (gCV%)
In short: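 Healthy males (21–50 y), CYP2C19-genotyped as homozygous EMs or PMs, given single oral doses after a ≥10 h fast: solution 0.5–5 mg, tablets 10–350 mg; PMs given 10 mg, then 100 mg tablet. Tablet/solution crossover at 5 and 50 mg. Plasma sampled −2 h to 24 h (48, 72 h if ≥10 mg). HPLC-MS/MS with isotope-labelled internal standard. Noncompartmental analysis; log-scale ANOVA for formulation and genotype.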

[4] = tested on: patients with mild-to-moderate probable AD; settings: cited from earlier work
[5] = single oral dose 2 mg sol EM (n = 6)
[6] = single oral dose 5 mg sol EM (n = 6)
[7] = single oral dose 5 mg tab EM (n = 6)
[8] = single oral dose 10 mg tab EM (n = 6)
[9] = single oral dose 10 mg tab PM (n = 6)
[10] = single oral dose 50 mg sol EM (n = 8)
[11] = single oral dose 50 mg tab EM (n = 6)
[12] = single oral dose 100 mg tab EM (n = 5)
[13] = single oral dose 100 mg tab PM (n = 6)
[14] = single oral dose 200 mg tab EM (n = 6)
[15] = single oral dose 350 mg tab EM (n = 6)
[16] = after administration of 50 mg tablets
[17] = dose levels of 10 mg and 100 mg

## O=c1[nH]c(Cc2ccccn2)nc2c1cnn2C1CCOCC1 [BI 409306]
Healthy male subjects; 2 mg sol EM (n = 6)
  AE: Dizziness: 1 (16.7) n (%)
  AE: Gastrointestinal disorders: 1 (16.7) n (%)
  AE: Headache: 1 (16.7) n (%)
  AE: Nausea: 1 (16.7) n (%)
  AE: Nervous system disorders: 2 (33.3) n (%)
Healthy male subjects; 5 mg tab EM (n = 6)
  AE: Headache: 1 (16.7) n (%)
  AE: Nervous system disorders: 1 (16.7) n (%)
Healthy male subjects; 10 mg tab PM (n = 6)
  AE: Diarrhoea: 1 (16.7) n (%)
  AE: Gastrointestinal disorders: 1 (16.7) n (%)
  AE: Headache: 2 (33.3) n (%)
  AE: Nervous system disorders: 2 (33.3) n (%)
Healthy male subjects; 50 mg tab EM (n = 6)
  AE: Cardiac disorders: 1 (16.7) n (%)
  AE: Extrasystoles: 1 (16.7) n (%)
  AE: Palpitations: 1 (16.7) n (%)
Healthy male subjects; 100 mg tab PM (n = 6)
  AE: Chromatopsia: 1 (16.7) n (%)
  AE: Eye disorders: 2 (33.3) n (%)
  AE: Headache: 2 (33.3) n (%)
  AE: Nervous system disorders: 2 (33.3) n (%)
  AE: Photopsia: 1 (16.7) n (%)
  AE: Presyncope: 1 (16.7) n (%)
Healthy male subjects; 200 mg tab EM (n = 6)
  AE: Headache: 1 (16.7) n (%)
  AE: Nervous system disorders: 2 (33.3) n (%)
  AE: Photophobia: 1 (16.7) n (%)
  AE: Photopsia: 2 (33.3) n (%)
  AE: Somnolence: 1 (16.7) n (%)
Healthy male subjects; 350 mg tab EM (n = 6)
  AE: Blurred vision: 1 (16.7) n (%)
  AE: Cardiac disorders: 1 (16.7) n (%)
  AE: Chromatopsia: 1 (16.7) n (%)
  AE: Dry mouth: 1 (16.7) n (%)
  AE: Gastrointestinal disorders: 2 (33.3) n (%)
  AE: Nausea: 1 (16.7) n (%)
  AE: Nervous system disorders: 1 (16.7) n (%)
  AE: Photophobia: 1 (16.7) n (%)
  AE: Photopsia: 2 (33.3) n (%)
  AE: Sinus tachycardia: 1 (16.7) n (%)
  AE: Somnolence: 1 (16.7) n (%)
Healthy male subjects; CYP2C19 EM healthy male subjects
  dose up to which generally safe and well tolerated: up to 350 mg
Healthy male subjects; CYP2C19 EMs treated with BI 409306, all dose groups
  subjects with headache: three
Healthy male subjects; CYP2C19 EMs, all dose groups
  subjects with photophobia/increased sensitivity to light: three
  subjects with photopsia/flashing lights: five
Healthy male subjects; CYP2C19 PM healthy male subjects
  dose up to which generally safe and well tolerated: up to 100 mg
Healthy male subjects; CYP2C19 PMs treated with BI 409306 (10 mg and 100 mg)
  subjects with headache: four
Healthy male subjects; all AEs
  intensity of AEs: mild to moderate
Healthy male subjects; data not shown
  B&L VAS scores: effects on mood, vigilance or stress levels: no clinically relevant effects; also recorded: did not reveal any clinically relevant effects
Healthy male subjects; exception: one episode of transient sinus tachycardia
  abnormalities in laboratory results, ECG findings or vital signs: No relevant abnormalities
Healthy male subjects; healthy male subjects, single rising doses
  overall safety and tolerability: generally safe and well tolerated
Healthy male subjects; most frequently reported AEs
  onset of nervous system and eye disorder AEs after administration: 20 to 30 min
Healthy male subjects; nervous system and eye disorders
  time within which AEs mostly resolved: 1 to 2 h
Healthy male subjects; single doses 0.5–350 mg, EMs and PMs
  serious AEs: No serious AEs occurred; also recorded: No serious AEs were reported
Healthy male subjects; single oral dose, CYP2C19 EMs
  highest (maximum) tolerated dose: 350 mg
Rat hippocampal slices
  synaptic plasticity (LTP): enhancement of LTP
[1]; CYP2C19 EMs
  urinary excretion of BI 409306: < 2 % of the dose
[1]; CYP2C19 EMs, entire dose range, 95% CI: 0.98, 1.12
  dose proportionality exponent β of the power model for Ae0–4: 1.05
[1]; CYP2C19 PMs
  urinary excretion of BI 409306: up to 2.68 % of the dose
[1]; [5]
  fe0–4: 0.483 (46.5) %
[1]; [6]
  fe0–4: 0.583 (26.0) %
[1]; [7]
  fe0–4: 0.611 (24.2) %
[1]; [8]
  fe0–4: 0.461 (60.2) %
[1]; [9]
  fe0–4: 1.30 (14.3) %
[1]; [10]
  fe0–4: 0.594 (48.1) %
[1]; [11]
  fe0–4: 0.523 (56.9) %
[1]; [12]
  fe0–4: 0.597 (53.0) %
[1]; [13]
  fe0–4: 1.78 (23.3) %
[1]; [14]
  fe0–4: 0.676 (48.8) %
[1]; [15]
  fe0–4: 0.786 (24.0) %
[2]
  memory performance: improved memory performance
[3]; 5 mg dose, 90% CI: 87.6%, 111%
  AUC0–∞ ratio of tablet to solution: 98.5%
[3]; 10 mg dose, 90% CI: 125%, 401%
  ratio (CYP2C19 PM to EM) of Cmax: 224%
[3]; 10 mg dose, 90% CI: 291%, 843%
  ratio (CYP2C19 PM to EM) of AUC0–∞: 496%
[3]; 50 mg dose, 90% CI: 59.6%, 119%
  AUC0–∞ ratio of tablet to solution: 84.2%
[3]; 100 mg dose, 90% CI: 124%, 421%
  ratio (CYP2C19 PM to EM) of Cmax: 228%
[3]; 100 mg dose, 90% CI: 254%, 677%
  ratio (CYP2C19 PM to EM) of AUC0–∞: 415%
[3]; [16]
  reduction of gMean AUC, tablet versus oral solution: approximately 16%
  reduction of gMean Cmax, tablet versus oral solution: approximately 20%
[3]; all DGs
  time following dose within which BI 409306 was eliminated: ≤ 24 h
[3]; [17]
  AUC0–∞ in CYP2C19 PMs compared with EMs: 4.1–5.0 fold
  Cmax in CYP2C19 PMs compared with EMs: 2.2–2.3 fold
[3]; single oral dose 0.5 mg sol EM (n = 6)
  Cl F^−1: 6770 (50.4) ml min^−1
[3]; [5]
  Cl F^−1: 5130 (41.3) ml min^−1
[3]; [6]
  Cl F^−1: 3490 (27.0) ml min^−1
[3]; [7]
  Cl F^−1: 3540 (32.2) ml min^−1
[3]; [8]
  Cl F^−1: 5580 (69.8) ml min^−1
[3]; [9]
  Cl F^−1: 1120 (35.5) ml min^−1
[3]; single oral dose 25 mg tab EM (n = 6)
  Cl F^−1: 3810 (49.4) ml min^−1
[3]; [10]
  Cl F^−1: 4130 (42.9) ml min^−1
[3]; [11]
  Cl F^−1: 4970 (82.0) ml min^−1
[3]; [12]
  Cl F^−1: 3660 (68.5) ml min^−1
[3]; [13]
  Cl F^−1: 882 (21.4) ml min^−1
[3]; [14]
  Cl F^−1: 2730 (44.4) ml min^−1
[3]; [15]
  Cl F^−1: 2350 (17.1) ml min^−1

## C[C@@H]1CN(Cc2ncccn2)C[C@H]1c1nc2c(cnn2C2CCOCC2)c(=O)[nH]1 [PF‐04447943, 6‐[(3S,4S)‐4‐methyl‐1‐(pyrimidin‐2‐ylmethyl)pyrrolidin‐3‐yl]‐1‐(tetrahydro‐2H‐pyran‐4‐yl)‐1,5‐dihydro‐4H‐pyrazolo[3,4‐d]pyrimidin‐4‐one]
[4]
  incidence of severe AEs: comparable to that with placebo
